Experimental data collected from several papers.
Protocols differ between the studies behind these lines.
Read-out: cell growth or viability

O=C(O)/C=C/c1cccc(C(c2c[nH]c3ccccc23)c2c[nH]c3ccccc23)c1
inhibition (DU-145; MTT; 100 µM, 48 h): 28%

COc1cc2c(cc1OS(N)(=O)=O)CCN(S(=O)(=O)c1ccccc1OC)C2
GI50 (DU-145; WST-1; 96 h): > 100000 nM

O=C1Nc2ccccc2C1=NNc1nnc2n1N=C(c1ccccc1)CS2
inhibition (DU-145; SRB; 10 µM): 16%

Cc1cccc2c(C(c3ccc(/C=C/C(=O)O)s3)c3c[nH]c4c(C)cccc34)c[nH]c12
inhibition (DU-145; MTT; 100 µM, 48 h): 78%

CCc1cccc(CN2CCc3cc(O)c(OC)cc3C2)c1
GI50 (DU-145; WST-1; 96 h): > 100000 nM

COc1ccc(-c2ccc(-c3ccc(C(=N)N)nc3)s2)cc1Cl
GI50 (BT-549; SRB): 1720 nM

COc1cc(Nc2nccc(-c3cnn4nc(OC)ccc34)n2)cc(C(F)(F)F)c1
IC50 (LOU-NH91; ATP luminescence): 190 nM

Cn1cc(C(c2ccc(C(=O)O)cc2)c2cn(C)c3ccccc23)c2ccccc21
inhibition (DU-145; MTT; 100 µM, 48 h): ~20%

CC(C)C[C@H](NC(=O)[C@H](Cc1ccccc1)NC(=O)c1cnccn1)B(O)O
IC50 (LN-229; ATP luminescence): 7.9 nM

O=C(O)c1ccc(C(c2c[nH]c3ccccc23)c2c[nH]c3ccccc23)cc1
inhibition (LNCaP; MTT; 100 µM, 48 h): 100%

COc1ccc(CN2CCc3cc(OS(N)(=O)=O)c(OC)cc3C2)cc1
GI50 (DU-145; WST-1; 96 h): 57200 nM

FC(F)(F)c1ccc(C(c2c[nH]c3ccccc23)c2c[nH]c3ccccc23)cc1
inhibition (DU-145; MTT; 100 µM, 48 h): 95%

COc1cc2c(cc1O)CCN(Cc1cccc(OC(F)(F)F)c1)C2
GI50 (DU-145; WST-1; 96 h): 55000 nM

CC(=O)O[C@@]12CO[C@@H]1C[C@H](O)[C@@]1(C)C(=O)[C@H](O)C3=C(C)[C@@H](OC(=O)[C@H](O)[C@@H](NC(=O)OC(C)(C)C)c4ccccc4)C[C@@](O)([C@@H](OC(=O)c4ccccc4)[C@H]21)C3(C)C
inhibition (LNCaP; trypan blue; 3 nM, 72 h): > 65%

COc1cc2c(cc1OS(N)(=O)=O)CCN(Cc1cccc([N+](=O)[O-])c1)C2
GI50 (DU-145; WST-1; 96 h): 3030 nM

COc1cccc(Oc2ccccc2NC(=O)CNC(=O)c2cccc3ccccc23)c1
GI50 (MOLT-4; SRB; 48 h): 661 nM
